Source: ChEMBL document CHEMBL6182837, “Discovery and biological evaluation of nitrofuranyl-pyrazolopyrimidine hybrid conjugates as potent antimicrobial agents targeting Staphylococcus aureus and methicillin-resistant S. aureus” (RSC Med Chem, 2025)
In brackets after ≈: the same amount, converted by molar mass. Activity calls are given as the source filed them. The rule behind the calls is not given here.

Experiments:
Staphylococcus aureus [1] = assay: Antibacterial activity against methicillin-resistant Staphylococcus aureus ATCC 15187 infected in male Balb/c/c mouse assessed as reduction in bacterial load in kidney at 50 to 100 mg/kg measured after 24 hrs by colony counting method; assay type: functional, organism-based; details: dose 50-100 mg/kg
Summary of the method: (§1)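 Mouse peritonitis model: 0.1 ml MRSA suspension (10^8 CFU ml−1) given intraperitoneally; treatment intraperitoneal at 50 or 100 mg kg−1 at 2 and 5 h post-infection, with saline and vancomycin (50 mg kg−1) controls; killed at 24 h; kidney and lung homogenates plated on Mueller–Hinton agar with 20 μg ml−1 ciprofloxacin, 24 h; CFU ml−1; unpaired t-test.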

Staphylococcus aureus [2] = assay: Induction of membrane permeabilization in Staphylococcus aureus ATCC 29213 at 1 to 8 times MIC measured after 80 mins by PI staining based analysis relative to control; assay type: functional; details: 1.333 h
Summary of the method: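 PI permeabilization of S. aureus at 1×, 2×, 4×, 8× MIC followed over time up to 80 min; vancomycin 4× and 8× MIC as drug control; untreated blank; percentage permeabilization.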

Staphylococcus aureus [3] = assay: Induction of resistance development in methicillin-resistant Staphylococcus aureus ATCC 15187 assessed as fold increase in MIC at 0.5 MIC measured after 20 passages relative to control; assay type: functional
Summary of the method: (§2)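 Bacteria were serially passaged for 20 days after exposure to a sublethal drug concentration. MIC was determined at each passage. Vancomycin and norfloxacin were run as control agents.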

[4] = C0 in male Balb/c mouse at 1 mg/kg, iv by LC-MS/MS analysis; assay type: ADME, organism-based; details: in vivo
Summary of the method: (§3)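 Balb/c mice dosed 1 mg kg−1 intravenously or 30 mg kg−1 orally (2.5 mg kg−1 oral also given); plasma PK parameters derived.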

[5] = Drug metabolism in mouse liver microsomes; assay type: ADME, Microsome; details: read-out: Drug metabolism
Staphylococcus aureus [6] = assay: Bacteriostatic activity against Staphylococcus aureus ATCC 29213 assessed as reduction in bacterial count at MIC incubated for 2 to 24 hrs by time-kill assay; assay type: functional; details: time 2-24 hrs
Staphylococcus aureus [7] = assay: Induction of morphological disruption in Staphylococcus aureus ATCC 29213 incubated for 2 to 6 hrs by SEM analysis; assay type: functional, organism-based; details: time 2-6 hrs
Summary of the method: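 S. aureus incubated 2 h and 6 h with compound at 1×, 2×, 4× MIC, imaged by scanning electron microscopy; untreated, vancomycin and daptomycin (1×, 2× MIC) controls.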

Staphylococcus aureus [8] = assay: Antibacterial activity against methicillin-resistant Staphylococcus aureus ATCC 15187 infected in male Balb/c/c mouse assessed as reduction in bacterial load in lung at 50 to 100 mg/kg measured after 24 hrs by colony counting method; assay type: functional, organism-based; details: dose 50-100 mg/kg; summary of the method: as §1
Staphylococcus aureus [9] = assay: Antibacterial activity against Staphylococcus aureus SA-1199B overexpressing NorA by Alamar blue staining based analysis; assay type: functional
Staphylococcus aureus [10] = assay: Bacteriostatic activity against Staphylococcus aureus ATCC 29213 assessed as reduction in bacterial count incubated for 2 to 24 hrs by time-kill assay; assay type: functional, organism-based; details: time 2-24 hrs
Staphylococcus aureus [11] = assay: Synergistic bactericidal activity against methicillin-resistant Staphylococcus aureus ATCC 15187 assessed as reduction in bacterial count at 0.075 ug/ml measured after 24 hrs in presence of rifampicin by time-kill assay; assay type: functional, organism-based; details: dose 0.075 µg/ml
Staphylococcus aureus [12] = assay: Bactericidal activity against Staphylococcus aureus ATCC 29213 assessed as reduction in bacterial count at 2 to 4 times MIC incubated for 2 to 24 hrs by time-kill assay relative to control; assay type: functional; set-up: scale not given: the % may be the effect or the level left; details: time 2-24 hrs
Staphylococcus aureus [13] = assay: Antibacterial activity against Staphylococcus aureus ATCC 29213 incubated for 24 hrs by Alamar blue staining based microdilution method; assay type: functional
[14] = Protein binding in plasma (unknown origin); assay type: ADME, cell-free
[15] = Terminal half life in male Balb/c mouse at 30 mg/kg, po by LC-MS/MS analysis; assay type: ADME, organism-based; details: in vivo, read-out: beta t1/2 (converted); summary of the method: as §3
Staphylococcus aureus [16] = assay: Bactericidal activity against methicillin-resistant Staphylococcus aureus ATCC 15187 assessed as reduction in bacterial count at 4 times MIC measured for 2 hrs by time-kill assay; assay type: functional, organism-based
Staphylococcus aureus [17] = assay: Induction of resistance development in Staphylococcus aureus ATCC 29213 at 0.5 MIC measured after […]; assay type: functional, organism-based; details: 0.5 M
Summary of the method: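 Bacteria serially passaged under sublethal drug exposure over 20 days, with MIC redetermined at each passage; vancomycin and norfloxacin as controls.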

[18] = AUC (0 to t) in male Balb/c mouse at 1 mg/kg, iv by LC-MS/MS analysis; assay type: ADME, organism-based; details: in vivo; summary of the method: as §3
[19] = Lipophilicity, logD of compound; assay type: physicochemical; details: octanol/water
[20] = Solubility of compound in water; assay type: physicochemical
Staphylococcus aureus [21] = assay: Induction of resistance development in Staphylococcus aureus ATCC 29213 assessed as fold increase in MIC at 0.5 MIC measured after 20 passages relative to control; assay type: functional; summary of the method: as §2
Staphylococcus aureus [22] = assay: Induction of morphological disruption in methicillin-resistant Staphylococcus aureus ATCC 15187 incubated for 2 to 6 hrs by SEM analysis; assay type: functional, organism-based; details: time 2-6 hrs
Summary of the method: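 Bacteria incubated for 2 h and 6 h at 1×, 2× and 4× MIC, with vancomycin and daptomycin at 1× and 2× MIC and untreated cells; cell morphology imaged by scanning electron microscopy.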

Staphylococcus aureus [23] = assay: Synergistic antibacterial activity against Staphylococcus aureus ATCC 29213 assessed as fractional inhibitory concentration index at 0.02 ug/ml incubated up to 24 hrs in presence of vancomycin by checkerboard analysis; assay type: functional; details: dose 0.02 µg/ml
Summary of the method: (§4)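 Checkerboard microdilution in cation-adjusted MHB, done per CLSI. The compound and partner antibiotic were dissolved in DMSO. The antibiotic was serially diluted across the plate and the compound was twofold serially diluted into the wells to make the combinations. Each well received 0.1 ml of inoculum, a 0.5 McFarland suspension (1.5 × 10^8 CFU ml−1) diluted 1:100 in MHB. Plates were incubated 24 h at 37 °C, then read with Alamar blue (0.04%). FIC index was calculated.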

Staphylococcus aureus [24] = assay: Antibacterial activity against Staphylococcus aureus SA-K2191 overexpressing MsrA by Alamar blue staining based analysis; assay type: functional
Staphylococcus aureus [25] = assay: Bactericidal activity against methicillin-resistant Staphylococcus aureus ATCC 15187 assessed as reduction in bacterial count at 2 times MIC measured after 8 to 10 hrs by time-kill assay; assay type: functional, organism-based; details: time 8-10 hrs
Staphylococcus aureus [26] = assay: Disruption of cell membrane integrity in methicillin-resistant Staphylococcus aureus ATCC 15187 assessed as red fluorescence at 1 to 2 times MIC incubated for 2.5 hrs by DAPI/PI staining based fluorescence microscopy; assay type: functional, organism-based
Summary of the method: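 Bacteria treated at 1× and 2× MIC, with vancomycin 2× MIC as control and an untreated blank; stained with DAPI (all cells) and propidium iodide (membrane-damaged cells); imaged by fluorescence microscopy, red PI signal taken as membrane damage.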

Staphylococcus aureus [27] = assay: Synergistic antibacterial activity against methicillin-resistant Staphylococcus aureus ATCC 15187 assessed as fractional inhibitory concentration index at 0.075 ug/ml incubated up to 24 hrs in presence of rifampicin by checkerboard analysis; assay type: functional; details: dose 0.075 µg/ml; summary of the method: as §4
Staphylococcus aureus [28] = assay: Synergistic bactericidal activity against Staphylococcus aureus ATCC 29213 assessed as reduction in bacterial count at 0.02 ug/ml measured after 24 hrs in presence of vancomycin by time-kill assay; assay type: functional, organism-based; details: dose 0.02 µg/ml
Summary of the method: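 Time-kill with compound combined with vancomycin at synergistic concentrations (from checkerboard FIC) against S. aureus; CFU followed up to 8 h and at 24 h.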

Structure (SMILES): CCCc1nn(C)c2c(Nc3ccc(O)cc3)nc(-c3ccc([N+](=O)[O-])o3)nc12
- Activity (Staphylococcus aureus [1]): Active; Significantly Greater Effect Was Observed At 50 Mg/Kg Compared To Vancomycin
- Activity (Staphylococcus aureus [2]): 60%
- fold change (FC) (Staphylococcus aureus [3]): 3200
- C0 [4]: 552 ng/mL
- metabolised [5]: 71%
- Activity (Staphylococcus aureus [6]): <3 log10CFU
- Activity (Staphylococcus aureus [7]): Active
- Activity (Staphylococcus aureus [8]): Active; Significantly Lesser Effect Was Observed At 50 To 100 Mg/Kg Compared To Vancomycin
- MIC (Staphylococcus aureus [9]): 0.6 µg/mL (≈ 1.52 µM)
- Activity (Staphylococcus aureus [10]): Dose-dependent-effect
- Activity (Staphylococcus aureus [11]): Moderate_effect
- Activity (Staphylococcus aureus [12]): 99.9%
- MIC (Staphylococcus aureus [13]): 0.64 µg/mL (≈ 1.62 µM)
- PPB [14]: 99.1%
- half-life [15]: 21 min
- Activity (Staphylococcus aureus [16]): Active
- Activity (Staphylococcus aureus [17]): inactive
- AUC(0-t) [18]: 90.8 ng·h/mL
- logD [19]: 2.92
- solubility [20]: 1 µg/mL (≈ 2.54 µM)
- fold change (FC) (Staphylococcus aureus [21]): 200
- Activity (Staphylococcus aureus [22]): Active
- fractional inhibitory concentration index (FICI) (Staphylococcus aureus [23]): 0.5
- MIC (Staphylococcus aureus [24]): 0.15 µg/mL (≈ 0.38 µM)
- Activity (Staphylococcus aureus [25]): Not active; Initial Killing Was Observed, But Exhibited Some Re-Growth After 8 To 10 Hrs
- Activity (Staphylococcus aureus [26]): Active
- fractional inhibitory concentration index (FICI) (Staphylococcus aureus [27]): 0.5
- Activity (Staphylococcus aureus [28]): inactive
